Activity calls are given as the source filed them. The rule behind the calls is not given here.
Key:
A549 [1] = assay: Induction of morphological changes in human A549 cells assessed as change in golgi apparatus at 30 uM incubated for 24 hrs by cyto-painter dye based inverted microscopic method; assay type: functional, cell-based
A549 [2] = assay: Induction of lysosomal activation in human A549 cells assessed as increase in endosomal volume by measuring Lamp 1 expression at 30 uM incubated for 6 hrs by immunostaining based confocal microscopic analysis; assay type: functional, cell-based
HeLa = assay: Cytotoxicity against human HeLa cells assessed as reduction in cell viability at >100 uM incubated for 20 hrs by Alamar blue assay; assay type: cell-based
A549 [3] = assay: Induction of morphological changes in human A549 cells assessed as change in mitochondria at 30 uM incubated for 24 hrs by MitoTracker Red based inverted microscopic method; assay type: functional, cell-based
A549 [4] = assay: Inhibition of colony formation in human A549 cells assessed as reduction in colony forming unit at 30 to 60 uM incubated for 16 hrs followed by fresh medium supplementation and measured after 7 days by crystal violet-staining based assay; assay type: cell-based; settings: a549, 16 h
Summary of the method: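 Colony-forming assay of A549 cells with compound at 30 or 60 μM, DMSO vehicle, and paclitaxel (5 μM) as positive control; n = 2.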

A549 [5] = assay: Increase in cholesterol accumulation in human A549 cells at 30 uM incubated for 18 hrs by choelesterol-avid filipin-3 staining based confocal microscopic analysis; assay type: functional, cell-based
Summary of the method: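 A549 cells were treated 18 h with compound or DMSO, fixed, and stained with Filipin III for cholesterol. Confocal imaging; fluorescence quantified in >30 cells (mean ± SEM), unpaired t test versus DMSO.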

Vero [6] = assay: Selectivity index, ratio of CC50 for cytotoxicity against African green monkey Vero cells to EC50 for cytoprotective activity in TcdB-induced cytotoxicity in African green monkey Vero cells; set-up: species or system Chlorocebus sabaeus
A-431 = assay: Cytoprotection activity in human A431 cells assessed as inhibition of diphtheria induced toxicity incubated for 20 hrs followed by replacement of [14c]-Leucine containing medium and measured after 4 hrs by liquid scintillation analysis; assay type: functional, cell-based
[7] = Selectivity index, ratio of CC50 for cytotoxicity against human HeLa cells to ratio of EC50 for Antiviral activity against Zaire EBOV-mayinga strain expressing GFP infected in human HeLa cells; assay type: toxicity, cell-based; settings: read-out: Ratio CC50/EC50
Zaire ebolavirus [8] = assay: Antiviral activity against Zaire EBOV-mayinga expressing GFP infected in human HeLa cells preincubated for 1 hr followed by viral infection after 24 hrs by DAPI-staining based fluorescence assay relative to control; assay type: functional, 1976
HUVEC [9] = assay: Cytoprotection activity in HUVEC assessed as inhibition of diphtheria induced toxicity by measuring protein synthesis at 15 to 60 uM incubated for 20 hrs followed by replacement of [14c]-Leucine containing medium and measured after 4 hrs by liquid scintillation analysis; assay type: functional, cell-based; settings: Homo sapiens
L929 [10] = assay: Cytoprotective activity in Pseudomonas aeruginosa exotoxin induced toxicity in mouse L929 cells assessed as protection factor after 18 hrs by liquid scintillation analysis relative to untreated control; assay type: functional
Summary of the method: (§1)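 L929 cells were intoxicated with increasing doses of Pseudomonas exotoxin A for 18 h with compound (30 μM) or DMSO present. Protein synthesis was measured; duplicate wells, mean ± SD, one representative experiment (n = 3).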

[11] = Cytotoxicity against human HeLa cells assessed as reduction in cell viability incubated for 20 hrs by Alamar blue assay; assay type: cell-based
Lyssavirus rabies = assay: Antiviral activity against RABV infected in BSR cells preincubated for 4 hrs followed by viral infection and further incubated with compounds for 24 hrs by immunostaining-based assay; assay type: functional, organism-based
Summary of the method: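 BSR cells were pretreated 4 h with compound, then infected with RABV (MOI = 14) for 1 h. Cells were washed and kept with compound for 24 h, then fixed and immunostained for the RABV ribonucleocapsid (RNP). Nuclei and RNP images from 15 fields per well (>10,000 cells) were used to calculate percent inhibition.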

L929 [12] = assay: Cytoprotective activity in Pseudomonas aeruginosa exotoxin-induced toxicity in mouse L929 cells assessed as protection of protein synthesis after 18 hrs followed by replacement of [14c]-Leucine containing medium and measured after 4 hrs by liquid scintillation analysis by liquid scintillation analysis; assay type: functional, cell-based; summary of the method: as §1
A549 [13] = assay: Cytoprotection activity against diphtheria toxin-induced cytotoxicity against human A549 cells assessed as effect on protein synthesis incubated for 20 hrs followed by replacement of [14c]-Leucine containing medium and measured after 4 hrs by liquid scintillation analysis; assay type: functional, cell-based
Summary of the method: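 A549 cells were incubated with compound and then challenged with increasing DT concentrations. DT cytotoxicity was read as protein synthesis inhibition. Data are mean of duplicate wells ± SD from one representative experiment (n = 3).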

Vero [14] = assay: Inhibition of TcsL-induced cytotoxicity against African green monkey Vero cells assessed as reversal of toxin-induced cell rounding at 30 uM in presence of TcsL after 16 hrs by inverted microscopic analysis; assay type: functional, cell-based; settings: Chlorocebus sabaeus
Summary of the method: (§2)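 Vero cells were given compound (30 μM) or DMSO, then increasing doses of TcdB for 4 h or TcsL for 16 h. Cell rounding was imaged by inverted microscope. Rounded cells were counted and normalised to total Hoechst-counterstained cells (>100 cells per treatment).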

HUVEC [15] = assay: Cytotoxicity against HUVEC assessed as reduction in cell viability at >100 uM incubated for 20 hrs and measured after 2 hrs by Alamar blue assay; assay type: cell-based; settings: human
A549 [16] = assay: Cytotoxicity against human A549 cells assessed as reduction in cell viability at 15 uM incubated for 20 hrs in presence of bafilomycin A1; assay type: cell-based; settings: a549, 20 h
A549 [17] = assay: Induction of lysosomal activation in human A549 cells assessed as increase in endosomal volume by measuring Rab7 expression at 30 uM incubated for 6 hrs by immunostaining based confocal microscopic analysis; assay type: functional, cell-based
Summary of the method: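 A549 cells were pretreated 6 h with compound or DMSO and immunostained for Rab7, with DAPI nuclei. Confocal imaging; fluorescence quantified in >30 cells (mean ± SEM), unpaired t test versus DMSO.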

A549 [18] = assay: Inhibition of diphtheria induced toxicity in human A549 cells assessed as protection fold at 30 uM incubated for 20 hrs followed by replacement of [14c]-Leucine containing medium and measured after 4 hrs by liquid scintillation analysis relative to ABMA; assay type: functional
Summary of the method: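 Single-concentration screen: 30 μM compound on A549 cells with increasing DT concentrations, read as protein synthesis inhibition. Protection fold was calculated with ABMA as the positive control.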

Zaire ebolavirus [19] = assay: Potency index, ratio of ABMA EC50 to compound EC50 for antiviral activity against Zaire Ebola virus -Mayinga expressing GFP infected in human HeLa cells; assay type: functional, 1976
Vero [20] = assay: Inhibition of TcsL-induced cytotoxicity against African green monkey Vero cells assessed as reversal of toxin-induced cell rounding after 16 hrs by inverted microscopic analysis; assay type: functional, cell-based; settings: Chlorocebus sabaeus; summary of the method: as §2
Zaire ebolavirus [21] = assay: Antiviral activity against Zaire EBOV-Mayinga expressing GFP infected in human HeLa cells preincubated for 1 hr followed by viral infection after 24 hrs by DAPI-staining based fluorescence assay; assay type: functional, organism-based; settings: Zaire, 1976, HeLa
A549 [22] = assay: Inhibition of diphtheria induced toxicity in human A549 cells assessed as protection factor at 15 uM incubated for 20 hrs followed by replacement of [14c]-Leucine containing medium and measured after 4 hrs by liquid scintillation analysis relative to untreated control; assay type: functional
Summary of the method: (§3)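 A549 cells were incubated with Baf A1 (0.15 nM), DABMA (15 μM), both, or DMSO vehicle before DT was added, with the compounds kept present throughout. Toxin protection was read as protein synthesis and expressed as protection factor.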

A549 [23] = assay: Inhibition of diphtheria induced toxicity in human A549 cells assessed as protection factor at 15 uM incubated for 20 hrs in presence of bafilomycin A1 followed by replacement of [14c]-Leucine containing medium and measured after 4 hrs by liquid scintillation analysis relative to untreated control; assay type: functional; summary of the method: as §3

In the case of `COc1ccc(Br)cc1CNC12CC3CC(C)(CC(C)(C3)C1)C2`, the Activity (A549 [1]) is reported as “inactive”, the Activity (A549 [2]) is reported as “Active” and the Activity (HeLa) is reported as “Toxic”. For the same molecule, the Activity (A549 [3]) was “inactive”, the Activity (A549 [4]) was “Non-Toxic” and the Activity (A549 [5]) was “Active”. The “Ratio CC50/EC50” value (Vero [6]) was 6.34, the Activity (A-431) was “Active” and the selectivity ratio [7] was 120. The “inhibition (INH)” value (Zaire ebolavirus [8]) was over 50%, the Activity (HUVEC [9]) was “Active” and the “fold change (FC)” value (L929 [10]) was 4.8. The CC50 at 20 h [11] was 117 µM, the inhibition (Lyssavirus rabies) was “Active” and the EC50 (L929 [12]) was 20.8 µM. The EC50 (A549 [13]) was 25.7 µM, the inhibition (Vero [14]) was “Active” and the Activity (HUVEC [15]) was “Toxic”. For the same molecule, the Activity (A549 [16]) was “Non-Toxic”, the Activity (A549 [17]) was “Active” and the “fold change (FC)” value (A549 [18]) was 18.5. For the same molecule, the “Ratio EC50” value (Zaire ebolavirus [19]) was 6.6, the EC50 (Vero [20]) was 15.8 µM and the EC50 (Zaire ebolavirus [21]) was 908 nM. For the same molecule, the “fold change (FC)” value (A549 [22]) was 6.3 and the “fold change (FC)” value (A549 [23]) was 300.

From ChEMBL document CHEMBL4304791, “DABMA: A Derivative of ABMA with Improved Broad-Spectrum Inhibitory Activity of Toxins and Viruses” (ACS Med Chem Lett, 2019)
